Tb MetRS inh: blocks T. brucei methionyl-tRNA synthetase activity; actives 0.4% (n = 360,000); inhibition, % at 11.9 µM; purified T. brucei MetRS, ATP depletion, Kinase-Glo luminescence; AID 624268;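 active = inhibition above a per-plate cutoff of the control wells' mean inhibition plus 3 SD, cut at about 5.5% in these data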;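 note: 0% = DMSO wells median and 100% = median of wells with control inhibitor compound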
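Test system: purified T. brucei MetRS enzyme. Also added: ATP, methionine and E. coli bulk tRNA substrates. Compound: 11.9 µM single point. Schedule: 15 min enzyme-compound preincubation, 2 h reaction, 10 min detection, 25 °C. Signal: luciferase luminescence of residual ATP, Kinase-Glo. Evaluation: percent inhibition versus plate control medians. Controls: DMSO wells, low control.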
NTR1 ag: activates human neurotensin receptor 1; P30989; NTR1-U2OS beta-arrestin-GFP spot imaging, agonist mode; activation, % at 20 µM; actives 0.17% (n = 330,000);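 active = activation at or above 40% of the spot to cytoplasm intensity ratio, with at least 20 cells analyzed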;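 note: 0% = DMSO without peptide and 100% = 100 nM NTR1 peptide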
H9c2 TAG inh: triacylglycerol accumulation inhibition. H9c2 cells, Nile Red lipid (TAG) fluorescence; cells loaded with 200 µM oleic acid. inhibition, % at 12.5 µM. actives 0.66% (n = 230,000). AID 651582;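 active = pattern-corrected inhibition of lipid staining of at least 50% with the nuclear-stain viability signal not falling by more than 50%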;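 note: 0% = DMSO wells and 100% = triacsin C control wells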
MC4R ag barr: agonists of human melanocortin 4 receptor (MC4R) beta-arrestin | P32245 | U2OS MC4R beta-arrestin complementation, luminescence; percent of melanotan II response, DMSO zero | activation, % at 8.9 µM | actives 0.98% (n = 360,000);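 active = activation above a per-plate cutoff, the mean activation of sample wells on that plate plus 3 SD, cut at about 8% in these data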
Target sequence (P32245 whole entry, looked up): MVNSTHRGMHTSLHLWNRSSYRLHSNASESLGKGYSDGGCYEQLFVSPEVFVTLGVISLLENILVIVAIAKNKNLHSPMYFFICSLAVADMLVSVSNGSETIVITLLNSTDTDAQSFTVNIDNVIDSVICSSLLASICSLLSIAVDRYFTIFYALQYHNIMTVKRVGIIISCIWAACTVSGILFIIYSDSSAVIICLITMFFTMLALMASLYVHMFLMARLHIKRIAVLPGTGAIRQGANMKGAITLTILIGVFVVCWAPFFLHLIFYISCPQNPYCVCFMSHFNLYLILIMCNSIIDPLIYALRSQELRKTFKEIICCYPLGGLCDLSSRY
aDG glyco act: alpha-DG glycosylation activation. AID 624168. activation, % at 10 µM. actives 0.22% (n = 360,000). Pro5-aDG cells, alpha-DG glycosylation AlphaScreen (IIH6); 0% Pro5, 100% B10-LARGE cell signal;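 active = activation of at least 8% versus controls, or a plate z-score of at least 8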;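 note: Pro5 are CHO cells carrying HIG-tagged alpha-DG that lacks glycosylation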
MC4R antagonist: human MC4R antagonism in cAMP assay; MC4R-expressing cells, MTII-stimulated cAMP, LANCE TR-FRET; actives 0.48% (n = 360,000); inhibition, % at 6.5 µM; P32245;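 active = inhibition above its plate's cutoff, the mean of tested wells on that plate plus 3 SD, cut at about 29% in these data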;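 note: 0% = Melanotan II alone and 100% = Melanotan II plus saturating MCL0020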
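system = U2OS cells with stable human MC4R expression | also added = Melanotan II challenge after compound preincubation | dosing = one concentration, 6.5 µM nominal | incubation = compound 30 min, challenge 1 h, detection 1 h | measured by = TR-FRET with Eu-cAMP and labeled anti-cAMP, 671 nm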
* marks the source's active call; other numbers are inactive results; / = not tested or not shown; ! = not active in a repeat. The list is not random: actives were taken first. Their share in the collection is about 2.4%.

SMILES	Tb MetRS inh	NTR1 ag	H9c2 TAG inh	MC4R ag barr	aDG glyco act	MC4R antagonist
CC(=O)c1nn(-c2cccc(Br)c2)cc1C(=O)c1ccco1	-0.8	0.7	5.2	-1.5	0.0	1.1
CC1CCN(C(=O)C2CCC(CNS(=O)(=O)c3ccc4c(c3)C(C)(C)C(=O)N4C)CC2)CC1 (centres undefined)	-0.2	/	20.6	0.7	0.0	11.0
CC(C)Nc1nc(NCc2ccccc2)c2sccc2n1	0.2	/	-13.1	-1.0	0.5	5.9
CCC(C)Sc1cccc(-c2nc3cc(C)ccn3c2NC2CCCCC2)c1 (centres undefined)	-0.2	-0.8	28.1	3.6	14.7*!	20.3
CCCCN(Cc1ccco1)C(=O)c1cc2c(=O)[nH]c3ccc(C)cc3c2s1	0.4	29.0	12.8	36.3*	-0.1	7.9
CCOC(=O)CCS(=O)(=O)c1nc(-c2ccccc2)cc(C(F)(F)F)n1	-0.6	-0.5	74.3*	-2.7	0.2	16.4
CCCCCCc1cc2cc(S(=O)(=O)c3ccc(F)c(Cl)c3)c(=O)oc2cc1O	-0.4	6.5	/	8.8*	1.0	4.0
N#Cc1ccc(OCC(=O)Nc2nc(-c3cccnc3)cs2)cc1	-0.3	0.3	-11.9	9.1*	-0.1	4.5
Cc1nc(N/N=C/c2ccc(Br)cc2)cc(N2CCOCC2)n1	1.3	2.5	33.0	8.3*	-0.1	11.3
Cc1ccc(C(=O)c2ccc(C)cc2)cc1	-0.8	0.9	8.3	0.7	-0.1	4.5
Cc1cc(Cl)ccc1OC(C)C(=O)NCCCCc1ccccc1 (centres undefined)	-0.4	8.4	/	9.0*	-0.2	14.5
CCOC(=O)C1(C)CCCCCN1C(=O)/C=C/c1ccccc1 (centres undefined)	-0.3	/	12.3	-0.8	0.0	-1.3
O=S1(=O)CC(N2CCN(CC3CC3)CC2)CN1Cc1cn(Cc2ccccc2C(F)(F)F)nn1 (centres undefined)	-0.3	/	/	/	0.2	/
CN(Cc1ccccc1)CC(O)COc1ccc(CNCc2ccc(Cl)s2)cc1 (centres undefined)	-0.5	1.8	1.6	3.7	6.2*	10.7
CCn1c(SCC(=O)Nc2ccc(Cl)cc2)nc2nc3c(cc2c1=O)CCCC3	-0.2	11.9	/	-0.1	-0.1	11.9
Cc1nc(N/N=C/c2ccccc2)nc(N(C)c2ccccc2)c1[N+](=O)[O-]	0.1	2.3	1.3	10.1*	-0.5	3.6
C[C@@H]1C=C(C(=O)NCc2nc3ccccc3[nH]2)O[C@H](OCCCCO)C1	4.4	-0.5	4.1	-1.3	0.0	-3.7
COc1cc(C2CC(c3cccs3)=NN2C(=O)CCl)ccc1OC(F)F (centres undefined)	-0.6	26.7	/	21.6*	-0.2	26.1
O=C(NCC(c1ccco1)N1CCN(c2ccc(F)cc2)CC1)OCc1ccccc1 (centres undefined)	-0.4	0.2	/	8.3*	0.4	5.2
CCc1nc2c(OCCc3cccc(OC)c3)cccn2c1N(C=O)Cc1ccccc1	-0.3	/	10.3	0.9	0.7	14.9
O=C(Nc1ccc(S(=O)(=O)N2CCOCC2)cc1)c1cc(-c2cc(Cl)ccc2O)n[nH]1	0.2	33.5	42.3	9.1*	-0.5	-13.4
CCCN1C(=O)/C(=C/c2c(N3CCNC(=O)C3CC(=O)OCC)nc3c(C)cccn3c2=O)SC1=S (centres undefined)	0.1	0.2	-39.8	-0.1	-0.3	28.9*
COCCCNCCCOc1ccc(Cl)cc1C(C)(C)C	0.6	-2.6	/	10.1*	1.7	-2.3
COc1ccccc1-c1cc(C(F)(F)F)c(C#N)c(=O)[nH]1	1.7	0.9	-7.0	1.2	0.0	6.9
CSCCOC(=O)c1[nH]c2c(c1C)C(=O)CC(c1ccco1)C2 (centres undefined)	-0.5	-4.5	56.1*	0.7	-0.1	-30.4
SMILES	Tb MetRS inh	NTR1 ag	H9c2 TAG inh	MC4R ag barr	aDG glyco act	MC4R antagonist
COc1cc(OC)cc(-c2noc(-c3csc([C@@H]4C[C@H](O)[C@@H](CO)O4)n3)n2)c1	-0.1	/	10.5	0.2	-0.4	1.1
CC1(C(=O)NS(=O)(=O)C2CC2)CCN(C(=O)c2ccc(F)c(Cl)c2)C1 (centres undefined)	-0.1	/	-0.4	0.3	-0.2	10.2
CC(=NNc1nc2ccccc2s1)c1ncccn1	0.1	/	63.2*	-2.8	-0.6	2.9
Cc1ccccc1/C=N/Nc1ccnc2cc(Cl)ccc12	0.5	/	/	8.5*	1.8	-2.2
CC(=O)N1CCc2cc(NC(=O)C3(C)CCN3CCc3ccccc3)ccc21 (centres undefined)	-0.2	/	10.8	1.7	-0.3	6.3
CC1=CNC(=O)CC(C)(C)C1	0.4	/	/	/	0.1	/
O=C(NCc1ccc2c(c1)OCO2)c1c(-c2ccccc2)sc2ccccc12	-0.5	-0.2	-15.8	21.0*	0.0	7.4
CC1CCN(C(=O)c2ccc3c(c2NCCO)C(=O)c2ccccc2C3=O)CC1	-1.2	23.8	118.4*	-4.7	-0.3	-12.4
COc1ccc(NC(=O)c2cc(-c3cc(F)ccc3OC)n[nH]2)c(OC)c1	-0.1	/	18.1	-2.0	-0.1	13.7
O=C1C=C(O)c2cccc(O)c2C1=O	-0.9	4.5	/	-0.6	0.0	5.9
COc1cccc2sc(N(CCCN(C)C)C(=O)c3ccc(S(=O)(=O)N4CCc5ccccc5C4)cc3)nc12	-1.4	3.5	/	9.0*	0.2	-4.2
Oc1cccc2ccc(Nc3ccccn3)nc12	0.0	2.1	152.0	8.7*	1.2	3.4
COc1ccc(/C=C/C(=O)OCC(=O)c2c(N)n(C)c(=O)n(C)c2=O)c(OC)c1	-0.7	-1.7	23.4	-0.2	-0.5	7.7
CN1OC[C@@H]2CN(S(=O)(=O)c3cccc(C(F)(F)F)c3)[C@H](c3ccc(-c4cccnc4)cc3)C[C@@H]21	0.5	/	-1.8	0.8	-0.2	9.5

Screening data deposited in PubChem BioAssay by several laboratories.
